Assay results from ChEMBL document CHEMBL3259763, “Synthesis and antifilarial activity of chalcone-thiazole derivatives against a human lymphatic filarial parasite, Brugia malayi” (Eur J Med Chem, 2014).
Calls of active or inactive are those of the source. The calls are words filed in the database; no cut-off is given here.

How the values were obtained:
Brugia malayi [1] = assay: Antifilarial activity against Brugia malayi adult worm assessed as inhibition of parasite motility after 48 hrs by microscopic analysis; format: functional, organism-based
Outline: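 Freshly isolated adult female B. malayi were washed in HBSS (pH 7.2) and incubated one worm/ml/well, in triplicate, in HBSS with penicillin/streptomycin. Two-fold dilutions from 0.38-40 µM were given in DMSO (final <0.1%), with DMSO controls. After 48 h, motility was scored 0-4 under a microscope. IC50 was found by linear interpolation of percent inhibition versus DMSO.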

Brugia malayi [2] = assay: Antifilarial activity against Brugia malayi microflilariae worm assessed as inhibition of parasite motility after 48 hrs by microscopic analysis; format: functional, organism-based
Outline: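 B. malayi microfilariae were washed in HBSS (pH 7.2) and plated at 40-50 mf/100 µL/well, in triplicate, in HBSS with penicillin/streptomycin. Two-fold dilutions from 0.38-40 µM were given in DMSO (final <0.1%), with DMSO controls, for 48 h at 37 °C, 5% CO2. Motility was scored microscopically, and IC50 was found by linear interpolation over control.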

Brugia malayi [3] = assay: Antifilarial activity against Brugia malayi adult worm assessed as inhibition of parasite viability after 48 hrs by MTT assay; format: functional
Outline: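 Adult female B. malayi washed in HBSS pH 7.2, one worm/mL/well in triplicate, exposed 48 h at 37 °C in 5% CO2 to two-fold dilutions (0.38-40 µM; DEC 15.63-1000 µM) in HBSS with penicillin/streptomycin, DMSO <0.1% final; after motility scoring the same worms taken for MTT reduction; % inhibition vs DMSO control, IC50 by linear interpolation.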

[4] = Cytotoxicity against African green monkey Vero C1008 cells assessed as cell death by three-fold serial dilution method; format: cell-based; conditions: chlorocebus sabaeus
Outline: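 Vero C1008 cells exposed to three-fold serial dilutions of test agents, starting above 20 x LC100; CC50 obtained by linear interpolation between the concentrations bracketing 50% inhibition.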

Brugia malayi [5] = assay: Antifilarial activity against third stage infective larvae (L3) form of Brugia malayi infected in Mastomys coucha assessed as female sterilizing efficacy at 100 mg/kg, sc administered for 5 days measured on day 91 post-initiation of drug treatment (reference value: 23%); format: functional; conditions: route subcutaneous
Brugia malayi [6] = assay: Antifilarial activity against Brugia malayi adult worm infected in jird assessed as embryostatic effect at 100 mg/kg, sc administered for 5 days starting from day 7/8 post-worm transplantation (reference value: 9.80 +/- 5.63%); format: functional; conditions: route subcutaneous
Brugia malayi [7] = assay: Antifilarial activity against third stage infective larvae (L3) form of Brugia malayi infected in Mastomys coucha assessed as reduction in adult worm recovery at 100 mg/kg, sc administered for 5 days measured on day 91 post-initiation of drug treatment; format: functional; conditions: route subcutaneous
Outline: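 M. coucha carrying 5-7 month old L3-induced sub-periodic B. malayi infections received 5 days of s.c. dosing (vehicle 0.1% Tween-80; DEC in water). Killed day 91 p.i.t.; adults were recovered from teased heart, lung and testes, and % reduction in recovery was calculated vs vehicle controls.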

Mastomys coucha = assay: Toxicity in Mastomys coucha infected with third stage infective larvae (L3) form of Brugia malayi assessed as normal behaviour at 100 mg/kg, sc administered for 5 days measured on day 91 post-initiation of drug treatment; format: organism-based; parameters: dose 100 mg/kg, route subcutaneous; conditions: in vivo, 120 h
[8] = (§1) Selectivity index, ratio of CC50 for African green monkey Vero C1008 cells to IC50 for Brugia malayi microflilariae worm; format: functional
Outline: (§2)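 SI computed as CC50 (Vero C1008) divided by IC50 against adult worms or mf; IC50 values from 48 h exposure of parasites to two-fold dilutions at 37 °C, with % inhibition vs DMSO-treated worms and linear interpolation.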

[9] = (§3) Selectivity index, ratio of CC50 for African green monkey Vero C1008 cells to IC50 for Brugia malayi adult worm; format: functional; outline: as §2
Meriones unguiculatus = assay: Toxicity in jird infected with Brugia malayi adult worm assessed as normal behaviour at 100 mg/kg, sc administered for 5 days starting from day 7/8 post-worm transplantation measured on day 60 post-initiation of drug treatment; format: organism-based; parameters: dose 100 mg/kg, route subcutaneous; conditions: gerbil, in vivo, 120 h
Brugia malayi [10] = assay: Antifilarial activity against Brugia malayi adult worm infected in jird assessed as macrofilaricidal efficacy by measuring reduction in adult worm recovery at 100 mg/kg, sc administered for 5 days starting from day 7/8 post-worm transplantation measured on day 60 post-initiation of drug treatment; format: functional; conditions: route subcutaneous
Outline: (§4)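 Jirds carrying intraperitoneally transplanted B. malayi (sub-periodic) adults were dosed s.c. for 5 days starting day 7/8 after transplantation; test agents were suspended fresh daily in 0.1% Tween-80, DEC in water, ivermectin in 0.1% Tween-80. Killed day 60 p.i.t.; worms recovered from peritoneal washings were counted, and % reduction was calculated vs vehicle controls (4-8 animals).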

Brugia malayi [11] = assay: Antifilarial activity against Brugia malayi adult worm infected in jird assessed as microfilaricidal activity at 100 mg/kg, sc administered for 5 days starting from day 7/8 post-worm transplantation measured on day 7 post-initiation of drug treatment; format: functional, organism-based; parameters: dose 100 mg/kg
Outline: (§5)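 Mf in peritoneal cavity of transplanted jirds were examined on day 7/8 p.i.t. after 5 days of s.c. dosing started on day 7/8; change was expressed as % of the pretreatment mf count.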

Brugia malayi [12] = assay: Antifilarial activity against Brugia malayi adult worm infected in jird assessed as embryostatic effect at 1 mg/kg, sc administered for 5 days starting from day 7/8 post-worm transplantation (reference value: 9.80 +/- 5.63%); format: functional, organism-based; parameters: dose 1 mg/kg
Brugia malayi [13] = assay: Antifilarial activity against Brugia malayi adult worm infected in jird assessed as microfilaricidal activity at 1 mg/kg, sc administered for 5 days starting from day 7/8 post-worm transplantation measured on day 7 post-initiation of drug treatment; format: functional, organism-based; parameters: dose 1 mg/kg; outline: as §5
Brugia malayi [14] = assay: Antifilarial activity against Brugia malayi adult worm infected in jird assessed as reduction in adult worm recovery at 1 mg/kg, sc administered for 5 days starting from day 7/8 post-worm transplantation measured on day 60 post-initiation of drug treatment; format: functional, organism-based; parameters: dose 1 mg/kg; outline: as §4
Vero C1008 [15] = assay: as §1; format: functional; outline: as §2
Vero C1008 [16] = assay: as §3; format: functional; outline: as §2

| Compound | LC100 (Brugia malayi [1]) [µM] | LC100 (Brugia malayi [2]) [µM] | inhibition (Brugia malayi [3]) | inhibition (INH) (Brugia malayi [3]) [%] | further results |
| --- | --- | --- | --- | --- | --- |
| Cc1ccc(C(=O)/C=C/c2cc(C)c(O)c(/C=N/c3nccs3)c2)cc1 | >40 | >40 | inactive |  |  |
| Cc1cc(/C=C/C(=O)c2cccs2)cc(/C=N/c2nccs2)c1O | >40 | >40 |  |  |  |
| Cc1ccc(C(=O)/C=C/c2cc(/C=N/c3nccs3)c(O)c(C(C)C)c2)cc1 | >40 | >40 |  |  |  |
| COc1ccc(C(=O)/C=C/c2cc(/C=N/c3nccs3)c(O)c(C(C)C)c2)cc1 | >40 | >40 |  | 61 |  |
| CC(C)(C)c1cc(/C=C/C(=O)c2cccs2)cc(/C=N/c2nccs2)c1O | 2.5 | 5 |  | 49 | CC50 ([4]; Vero C1008 cells): 40 µM; Activity (Brugia malayi [5]): 44%; Activity (Brugia malayi [6]): 100%; inhibition in vivo at 100 mg/kg (Brugia malayi [7]): 48.6%; Activity (Mastomys coucha): Non-toxic; IC50 (Brugia malayi [1]; Brugia malayi, 48 h): 0.9 µM; Ratio CC50/IC50 [8]: 22; Ratio CC50/IC50 [9]: 44; IC50 (Brugia malayi [2]; Brugia malayi, 48 h): 1.8 µM; Activity (Meriones unguiculatus): Non-toxic |
| COc1ccc(C(=O)/C=C/c2cc(C)c(O)c(/C=N/c3nccs3)c2)cc1 | >40 | >40 |  | 25 |  |
| CC(C)c1cc(/C=C/C(=O)c2cccs2)cc(/C=N/c2nccs2)c1O | >40 | >40 | inactive |  |  |
| CCCc1cc(/C=C/C(=O)c2ccc(C)cc2)cc(/C=N/c2nccs2)c1O | >40 | >40 | inactive |  |  |
| CC(C)c1cc(/C=C/C(=O)c2ccco2)cc(/C=N/c2nccs2)c1O | 10 | 10 |  | 63 | inhibition in vivo at 100 mg/kg (Brugia malayi [10]): 18.2%; CC50 ([4]; Vero C1008 cells): 60 µM; Activity (Brugia malayi [5]): 30%; Activity (Brugia malayi [6]): 0%; inhibition in vivo at 100 mg/kg (Brugia malayi [7]): 40.9%; Activity (Mastomys coucha): Non-toxic; IC50 (Brugia malayi [1]; Brugia malayi, 48 h): 3.2 µM; Ratio CC50/IC50 [8]: 17; Activity (Brugia malayi [11]): inactive; Ratio CC50/IC50 [9]: 19; IC50 (Brugia malayi [2]; Brugia malayi, 48 h): 3.5 µM; Activity (Meriones unguiculatus): Non-toxic |
| Cc1ccc(C(=O)/C=C/c2cc(/C=N/c3nccs3)c(O)c(C(C)(C)C)c2)cc1 | >40 | 40 | inactive |  |  |
| CCCc1cc(/C=C/C(=O)c2ccc(OC)cc2)cc(/C=N/c2nccs2)c1O | >40 | >40 | inactive |  |  |
| IVERMECTIN [listing 1 of 2 here] |  |  |  |  | CC50 ([4]; vero): 230 µM; IC50 (Brugia malayi [1]): 3.05 µM; IC50 (Brugia malayi [2]): 1.57 µM |
| COc1ccc(C(=O)/C=C/c2cc(/C=N/c3nccs3)c(O)c(C(C)(C)C)c2)cc1 | >40 | 40 | inactive |  |  |
| CC(C)(C)c1cc(/C=C/C(=O)c2ccco2)cc(/C=N/c2nccs2)c1O | 40 | 20 | inactive |  | CC50 ([4]; Vero C1008 cells): 220 µM; Ratio CC50/IC50 [8]: 28.57; IC50 (Brugia malayi [2]; Brugia malayi, 48 h): 7.07 µM |
| IVERMECTIN [listing 2 of 2 here] | 5 | 2.5 |  |  | Activity (Brugia malayi [12]): 43.2%; Activity (Brugia malayi [13]): inactive; inhibition (Brugia malayi [14]): 21.1%; Ratio CC50/IC50 (Vero C1008 [15]): 146; Ratio CC50/IC50 (Vero C1008 [16]): 75.4; inhibition (Brugia malayi [3]; dose or concentration not given here): 5.8% |
| Cc1cc(/C=C/C(=O)c2ccco2)cc(/C=N/c2nccs2)c1O | >40 | >40 |  | 62 |  |
